Results reported in ChEMBL document CHEMBL1177815, “Synthesis and molecular docking studies of novel 2-chloro-pyridine derivatives containing flavone moieties as potential antitumor agents” (Bioorg Med Chem Lett, 2010).
In brackets after ≈: the same amount, converted by molar mass. Activity calls are given as the source filed them. The rule behind the calls is not given here.

Experiments:
[1] = system: SGC-7901; test: Cytotoxicity against human SGC7901 after 48 hrs by MTT assay; type: functional, cell-based
How it was run: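 SGC-7901 cells were diluted to 3 × 10⁴ cells/mL and seeded at 100 µL per well, then held 24 h at 37 °C in 5% CO₂ before treatment. Samples at pre-set concentrations went into six wells each, with 5-fluorouracil as positive control and DMSO as negative control. Read-out was absorbance at 570 nm. Data are the mean ± SD of three experiments in triplicate. IC50 is the concentration at which 50% of cells survive.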

[2] = target: T1, Telomerase reverse transcriptase (Homo sapiens, UniProt O14746); test: Inhibition of human telomerase in human SGC7901 cells by TRAP assay
[3] = target: DNA polymerase I, thermostable (Thermus aquaticus, UniProt P19821); test: Inhibition of Thermus aquaticus taq polymerase
[4] = Selectivity index, ratio of IC50 for taq polymerase to IC50 for human telomerase
How it was run: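 Selectivity index is the ratio of the concentration giving 50% Taq polymerase inhibition to the concentration giving 50% telomerase inhibition (modified TRAP, SGC-7901 cell extract).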

[5] = target: T1, Telomerase reverse transcriptase; test: Inhibition of human telomerase in human SGC7901 cells at 0 to 60 uM by TRAP assay; type: cell-based; settings: SGC-7901
How it was run: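 Telomerase inhibition was measured by a modified TRAP assay using SGC-7901 cell extract. Compounds were tested across the stated concentration range. IC50 is the concentration giving 50% telomerase inhibition. Ethidium bromide served as reference control.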

[6] = target: DNA polymerase I, thermostable (Thermus aquaticus) (UniProt P19821); test: Inhibition of Thermus aquaticus taq polymerase at 0 to 60 uM
[7] = Homo sapiens, SGC-7901, 48 h, read-out: IC50

DNA polymerase I, thermostable, sequence (P19821 whole entry): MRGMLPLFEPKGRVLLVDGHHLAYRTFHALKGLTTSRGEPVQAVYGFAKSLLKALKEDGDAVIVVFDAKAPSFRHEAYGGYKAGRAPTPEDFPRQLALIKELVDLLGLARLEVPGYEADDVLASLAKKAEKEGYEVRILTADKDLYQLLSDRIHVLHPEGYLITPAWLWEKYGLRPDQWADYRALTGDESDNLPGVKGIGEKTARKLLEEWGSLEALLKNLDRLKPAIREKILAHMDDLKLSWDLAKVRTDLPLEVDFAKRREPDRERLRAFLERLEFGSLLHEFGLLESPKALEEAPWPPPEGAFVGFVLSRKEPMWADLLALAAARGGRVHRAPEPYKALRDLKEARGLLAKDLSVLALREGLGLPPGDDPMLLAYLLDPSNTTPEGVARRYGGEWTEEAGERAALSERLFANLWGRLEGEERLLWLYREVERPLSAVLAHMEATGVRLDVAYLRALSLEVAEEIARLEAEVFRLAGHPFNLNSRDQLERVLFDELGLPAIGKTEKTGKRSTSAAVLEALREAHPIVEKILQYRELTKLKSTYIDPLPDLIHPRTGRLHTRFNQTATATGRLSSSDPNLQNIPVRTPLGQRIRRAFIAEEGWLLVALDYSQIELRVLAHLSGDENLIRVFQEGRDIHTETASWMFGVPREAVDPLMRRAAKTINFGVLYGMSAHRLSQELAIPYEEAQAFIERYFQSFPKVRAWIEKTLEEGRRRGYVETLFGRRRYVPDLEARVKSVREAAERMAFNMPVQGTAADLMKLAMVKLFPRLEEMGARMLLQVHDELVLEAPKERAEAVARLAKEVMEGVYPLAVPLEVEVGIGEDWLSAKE
T1 sequence (O14746 whole entry): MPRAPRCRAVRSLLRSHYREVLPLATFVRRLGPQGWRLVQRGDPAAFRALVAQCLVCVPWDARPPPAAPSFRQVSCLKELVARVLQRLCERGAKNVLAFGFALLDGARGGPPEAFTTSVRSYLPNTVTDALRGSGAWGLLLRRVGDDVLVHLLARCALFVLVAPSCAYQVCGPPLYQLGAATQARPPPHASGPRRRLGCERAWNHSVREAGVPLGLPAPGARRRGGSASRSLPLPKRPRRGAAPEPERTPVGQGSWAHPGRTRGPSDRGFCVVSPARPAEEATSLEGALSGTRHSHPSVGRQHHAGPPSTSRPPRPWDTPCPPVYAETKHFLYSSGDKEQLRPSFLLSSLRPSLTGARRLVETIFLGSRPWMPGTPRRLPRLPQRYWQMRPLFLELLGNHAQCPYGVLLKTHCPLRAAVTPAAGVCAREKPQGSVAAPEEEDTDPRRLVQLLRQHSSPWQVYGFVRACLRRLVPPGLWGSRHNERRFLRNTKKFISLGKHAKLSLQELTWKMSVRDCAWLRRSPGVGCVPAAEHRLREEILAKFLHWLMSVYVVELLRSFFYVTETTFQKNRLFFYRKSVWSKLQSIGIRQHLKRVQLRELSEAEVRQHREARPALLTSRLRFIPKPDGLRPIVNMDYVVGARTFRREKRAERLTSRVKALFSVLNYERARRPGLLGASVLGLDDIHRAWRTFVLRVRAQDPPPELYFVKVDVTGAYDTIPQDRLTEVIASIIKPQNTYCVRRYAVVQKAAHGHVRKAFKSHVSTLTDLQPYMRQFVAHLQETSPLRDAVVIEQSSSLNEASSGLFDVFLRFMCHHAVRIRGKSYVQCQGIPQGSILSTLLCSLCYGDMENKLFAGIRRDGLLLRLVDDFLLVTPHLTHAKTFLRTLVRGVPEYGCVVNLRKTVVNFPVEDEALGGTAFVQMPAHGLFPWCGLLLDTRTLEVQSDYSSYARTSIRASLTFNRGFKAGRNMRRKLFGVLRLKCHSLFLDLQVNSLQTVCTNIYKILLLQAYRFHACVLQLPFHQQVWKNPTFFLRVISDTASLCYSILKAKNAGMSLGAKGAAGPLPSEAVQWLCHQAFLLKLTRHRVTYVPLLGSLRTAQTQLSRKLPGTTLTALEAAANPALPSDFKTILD
DNA polymerase I, thermostable (Thermus aquaticus), sequence (P19821 whole entry): as the sequence (P19821 whole entry) above

Q: With `CC(=O)N1N=C(C)CC1c1ccc(OCc2ccc(Cl)nc2)cc1` (stereo unspecified) as the molecule, how does the IC50 ([1]; sgc-7901) read?
A: Not Active

Q: What about the IC50 [2] of the same molecule?
A: 46.7 µM

Q: For `O=c1[nH]cc(F)c(=O)[nH]1` [FLUOROURACIL], which IC50 [1, 7] is on record?
A: 7.38 µg/mL (≈ 56.7 µM)

Q: With `O=c1cc(-c2ccc(OCc3ccc(Cl)nc3)cc2)oc2cc(OCc3ccc(Cl)nc3)ccc12` as the molecule, how does the IC50 [1, 7] read?
A: 18.4 µg/mL (≈ 36.5 µM)

Q: What about the IC50 [3] of the same molecule?
A: 5 µM

Q: What about the IC50 [2] of the same molecule?
A: 3 µM

Q: What about the Ratio IC50 [4] of the same molecule?
A: 1.6

Q: For `COc1ccc(-c2cc(=O)c3ccc(OCc4ccc(Cl)nc4)cc3o2)cc1`, which IC50 [1, 7] is on record?
A: 35.2 µg/mL (≈ 89.3 µM)

Q: And the IC50 [3]?
A: 6.4 µM

Q: And the IC50 [2]?
A: 3.1 µM

Q: And the Ratio IC50 [4]?
A: 2.1

Q: For `O=c1cc(-c2ccc(OCc3ccc(Cl)nc3)cc2)oc2cc(OCc3ccc(Cl)nc3)cc(O)c12`, which IC50 [1, 7] is on record?
A: 22.3 µg/mL (≈ 42.7 µM)

Q: And the IC50 [3]?
A: 2 µM

Q: And the IC50 [2]?
A: 0.8 µM

Q: And the Ratio IC50 [4]?
A: 2.5

Q: What does the source list for `COc1ccc(-c2coc3cc(OCc4ccc(Cl)nc4)ccc3c2=O)cc1`?
A: IC50 [1, 7]: 31.9 µg/mL (≈ 81.1 µM); IC50 [3]: 7.5 µM; IC50 [2]: 2.5 µM; Ratio IC50 [4]: 3

Q: Which results are given for `O=c1cc(-c2ccc(OCc3ccc(Cl)nc3)cc2)oc2cc(O)cc(O)c12`?
A: IC50 [1, 7]: 25.9 µg/mL (≈ 65.5 µM); IC50 [3]: 6.8 µM; IC50 [2]: 3.5 µM; Ratio IC50 [4]: 1.9

Q: Which results are given for `O=c1cc(-c2ccccc2)oc2cc(OCc3ccc(Cl)nc3)cc(O)c12`?
A: IC50 ([1]; sgc-7901): Not Active; IC50 [3]: 27.5 µM; IC50 [2]: 20.9 µM; Ratio IC50 [4]: 1.3

Q: With `CC(=O)N1N=C(C)CC1c1ccccc1OCc1ccc(Cl)nc1` (stereo unspecified) as the molecule, how does the IC50 ([1]; sgc-7901) read?
A: Not Active

Q: What about the IC50 [3] of the same molecule?
A: 53.2 µM

Q: And the inhibition [5]?
A: inactive

Q: Which results are given for `COc1ccc(-c2oc3ccccc3c(=O)c2OCc2ccc(Cl)nc2)cc1`?
A: IC50 ([1]; sgc-7901): Not Active; inhibition [6]: inactive; inhibition [5]: inactive

Q: Which IC50 ([1]; sgc-7901) does the source give for `O=c1c(OCc2ccc(Cl)nc2)c(-c2ccccc2)oc2ccccc12` here?
A: Not Active

Q: And the inhibition [6]?
A: inactive

Q: What about the inhibition [5] of the same molecule?
A: inactive
